Compound activity as filed in PubChem.
Compounds with a hit are over-represented: about 1.9% of the library has one in this group of screens.
FID counter = fluorescent intercalator displacement, NS3 helicase counter-screen; DNA fluorescent intercalator displacement, fluorescence; inhibition, % at 7.9 µM; 0.17% of 290,000 active; AID 1845; in the data active means inhibition above about 37%;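 further: 0% = vehicle and 100% = reference compound; higher means more ethidium bromide displaced from hairpin DNA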
VIM-2 inh = blocks Pseudomonas aeruginosa VIM-2 metallo-beta-lactamase; purified VIM-2, nitrocefin hydrolysis, epi-absorbance fluorescence; inhibition, % at 5.6 µM; 0.89% of 290,000 active;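 active means inhibition above the mean of all tested compounds plus 3 SD, cutoff set per screening run, cut at about 7.5% in these data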;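 further: red hydrolysis product quenches plate fluorescence so inhibitors raise well fluorescence; 0% = enzyme with DMSO and 100% = DMSO without enzyme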
NS3 helicase inh = inhibitors of Hepatitis C virus NS3 helicase | NS3 helicase DNA unwinding, Cy5 molecular beacon fluorescence | inhibition, % at 10.9 µM | 0.56% of 290,000 active | AID 1800;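 active means inhibition above the mean of all tested compounds plus 3 SD, set per campaign, cut at about 35% in these data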;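 further: 0% = DMSO wells and 100% = thioflavine S control wells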
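System: NS3 helicase fragment of HCV / Schedule: 1 h at 25 °C / Control set: DMSO alone as 0% and 110 µM thioflavine S as 100% / Reagent: Cy5/quencher beacon DNA duplex and ATP to start / Technique: Cy5 fluorescence / Replication: singlicate / Evaluation: % inhibition of end-to-start signal ratio versus controls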
IMP-1 inhibitor = inhibitors of Pseudomonas aeruginosa IMP-1 metallo-beta-lactamase; AID 1556; 0.45% of 290,000 active; purified IMP-1, nitrocefin hydrolysis, epi-absorbance fluorescence; inhibition, % at 5.6 µM;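 active means inhibition above the mean plus 3 SD of all compounds in the same screening run, cut at about 4.5% in these data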;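 further: 0% = IMP-1 with DMSO and 100% = DMSO wells lacking enzyme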
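System: purified IMP-1 / Input: IMP-1 dispensed at 0.2 nM / Medium: 50 mM HEPES pH 7.1, 50 µM ZnSO4, 0.05% Brij 35 / Timing: 15 min enzyme–compound preincubation, then 25 min nitrocefin reaction, 25 °C / Technique: plate fluorescence quenching by hydrolysis product, ex 480/em 530 nm / Repeats: singlicate testing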
Active calls of the source: *.

SMILES | FID counter | VIM-2 inh | NS3 helicase inh | IMP-1 inhibitor
CCOC(=O)c1c(C)n(-c2ccc(C)cc2)c2c(CC(C)=O)c(Br)c(OC)c(O)c12 | 2 | 0 | -1 | -1
COc1ccc(CC(C)N2CCN(Cc3ccccc3)CC2)cc1OC (configuration not stated) | 38* | 2 | -70 | -3
O=C(CN1C(=O)C(c2ccccc2)Oc2cccnc21)NCc1ccccc1F (configuration not stated) | -31 | 0 | 4 | 54*
CC1(C)CC(N2CCC(=O)N(C3CC(C)(C)NC(C)(C)C3)C2)CC(C)(C)N1 | 37* | -3 | 6 | -2
CC1CN(CCCCOc2ccc(Cl)c3ccccc23)CC(C)O1 (configuration not stated) | 18 | 1 | -63 | 4.5*
Cn1c(C(=O)NCCCN2CCN(c3ccccc3F)CC2)cc2c(=O)[nH]c3ccccc3c21 | 11 | 11* | -20 | -6
COC(=O)C1=C(C)N(c2ccc(OC)cc2)C(C)=C(C(=O)OC)C1c1ccc(OC)cc1 | -5 | -2 | 7 | 38*
CN(Cc1nc(Cc2cccc(C(F)(F)F)c2)no1)C1CC(C)(C)NC(C)(C)C1 | 17 | -2 | -18 | -1
CCSc1nc(N)c(C#N)c(-c2ccco2)c1C#N | 4 | 4 | 1 | 4.5*
COc1ccc(-c2nc3ccc(N4CCN(C)CC4)cc3c(=O)[nH]2)cc1 | 22 | 8.1* | 4 | -3
CSc1ccc(/C=C2\C(=N)N3N=C(CC(=O)N4CCOCC4)SC3=NC2=O)cc1 | -36 | -3 | 8 | -3
CCCCCC(=O)Nc1nc(C)c(-c2csc(Nc3cc(Cl)ccc3C)n2)s1 | 4 | -6 | 1 | 12*
Cc1cc(Nc2ccc(F)c(Cl)c2)n2nc(C)nc2n1 | -9 | 1 | 0 | -5
O=C(NCC(O)c1ccc([N+](=O)[O-])cc1)Nc1ccccc1 (configuration not stated) | -5 | 1 | 10 | 2
Cc1nn(Cc2c(F)cccc2Cl)c(C)c1NC(=O)C1CC1 | -2 | -1 | 0 | 0
COc1ccc(S(=O)(=O)Nc2cccnc2)c(C)c1C | -6 | -1 | -1 | 4.6*
CN(Cc1ccccc1)C(=O)C1CCN(S(=O)(=O)c2ccc3nc4c(c(C(=O)O)c3c2)CCCC4)CC1 | -19 | 1 | 16 | 5.5*
COc1ccc2c(C=O)cn(C)c2c1 | 0 | -2 | 2 | -3
Cc1ccccc1CCNC(=O)C1CCC(=O)N(CCc2cccc(F)c2)C1 (configuration not stated) | -34 | -2 | -3 | -1
O=C(O)c1cccc(S(=O)(=O)NNc2ccccc2C(F)(F)F)c1 | -1 | 0 | 8 | 25*
O=C(NCc1ccco1)c1cc2nc(-c3cccs3)cc(C(F)(F)F)n2n1 | -14 | 8.6* | 33 | -5
CCN(CC)CCn1c2ccccc2c2nc3ccccc3nc21 | 8 | 3 | 6 | 0
N=c1c(C(=O)NCCN2CCOCC2)cc2c(=O)n3ccccc3nc2n1Cc1ccc(F)cc1 | 23 | 8.1* | 5 | -4
O=S(=O)(Nc1ccc2c3c(cccc13)CC2)c1ccc(F)cc1 | -6 | 0 | 7 | 7.8*
CC(C)(C)OC(=O)NN1CC(=O)N2Cc3ccccc3C[C@@H]2C1=O | -8 | 0 | 0 | -1
SMILES | FID counter | VIM-2 inh | NS3 helicase inh | IMP-1 inhibitor
O=c1[nH]c2ccccc2c2nc3ccccn3c12 | 2 | 3 | -1 | -2
COc1ccc(C(Cl)=C(c2ccc(OC)cc2)c2ccc(OC)cc2)cc1 | -12 | 0 | 22 | 12*
COc1cc(OC)cc(-c2n[nH]c(=S)n2-c2ccc3c(c2)OCCO3)c1 | -11 | 8.1* | 12 | -5
CCN(CC)CCNc1nc2c(c(=O)n(C)c(=O)n2C)n1C/C=C(/C)Cl | 13 | 1 | 7 | -2
O=C(NC1CCCCC1)C1CCN(S(=O)(=O)c2cccs2)CC1 | -2 | 3 | -1 | 4.8*
c1ccc(N2CCN(c3nc(NCc4ccco4)c4ccccc4n3)CC2)cc1 | 40* | -1 | -68 | -5
CCOC(=O)c1cnc2c(C)cc(Cl)cc2c1NCCCN1CCOCC1 | 46* | 5 | 23 | -5
Cc1cnnc2c1-c1nonc1CC2 | -2 | -2 | 4 | 4.5*
COc1ccc(/C=N/NC(=O)C(=O)NCc2cccnc2)cc1 | -8 | -3 | -2 | -3
O=C(NC(Cc1c[nH]c2ccccc12)C(=O)O)c1ccc(F)cc1 (configuration not stated) | 7 | -3 | 5 | -2
Cc1ccc(C(=O)NC2CCCc3c2cnn3-c2ccc(F)cc2F)cn1 (configuration not stated) | -25 | -2 | -5 | -4
CC1CCN(Cc2nc(-c3ccccc3)no2)CC1 | -2 | -3 | -6 | -1
